Assay outcomes as filed in PubChem BioAssay.
KCNQ1 pot = potentiators or activators of human KCNQ1 potassium channel; CHO-K1 KCNQ1, thallium flux FluxOR fluorescence; hits give high values; B-score at 10 µM; 310,000 compounds, 0.35% hits;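 active = fluorescence ratio B-score, a plate-corrected score, at least three library SD, with initial intensity B-score within 5 SD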
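System: CHO-K1 cells stably expressing KCNQ1 / Medium: assay buffer for compound exposure, DMSO matched across wells / Reagent: thallium- and potassium-containing depolarizing buffer / Compound: one concentration, matched DMSO / Incubation: 20 min compound pretreatment at room temperature / Measured by: kinetic FluxOR fluorescence, 10 s baseline plus 110 s post-stimulus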
Kir21 inh = blocks the mouse Kir2.1 inward-rectifier potassium channel; HEK293-Kir2.1, FluxOR thallium flux fluorescence; hits give low values; B-score at 10 µM; P35561; 310,000 compounds, 0.85% hits;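 active = fluorescence ratio B-score at or below minus 3 SD of library scores, with starting-brightness B-score within 2 SD, cut at about -4.2 in these data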;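 note: channel flux triggered by added potassium and thallium sulfate stimulus; B-score of peak minus minimum fluorescence over baseline after thallium stimulus; more negative B-score means stronger Kir2.1 block with less thallium influx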
hERG protect = shields human hERG channel from block by proarrhythmic agents; CHO-hERG, FluxOR thallium flux, dofetilide IC70 present; Q12809; 310,000 compounds, 0.51% hits; activation (rescue from dofetilide block), less the hit threshold, % at 10 µM;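 active = activation above the mean of controls blocked by dofetilide plus 5 SD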;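 note: thallium influx through hERG after potassium depolarization seen as dye fluorescence rise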
KCNQ1 block = inhibitors of human KCNQ1 potassium channel; P51787; CHO-K1 KCNQ1, FluxOR thallium flux fluorescence; hits give high values; B-score at 10 µM; 310,000 compounds, 1.3% hits; AID 2642;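 active = compounds whose thallium flux B-score, printed positive for inhibition, exceeds three library SD while starting fluorescence stays within three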;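 note: channel opened by potassium depolarization with thallium stimulus after 20 min compound exposure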
KCNK3 inh = human KCNK3 channel inhibition, primary screen. O14649. CHO-KCNK3 thallium flux, FluxOR fluorescence; hits give low values. B-score at 10 µM. 340,000 compounds, 0.84% hits. AID 602410;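 active = B-score under library mean minus 4 SD, starting fluorescence ratio at most library mean plus 5 SD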;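 note: more negative B-score means stronger inhibition of thallium flux through KCNK3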
Target sequence (O14649 whole entry, looked up): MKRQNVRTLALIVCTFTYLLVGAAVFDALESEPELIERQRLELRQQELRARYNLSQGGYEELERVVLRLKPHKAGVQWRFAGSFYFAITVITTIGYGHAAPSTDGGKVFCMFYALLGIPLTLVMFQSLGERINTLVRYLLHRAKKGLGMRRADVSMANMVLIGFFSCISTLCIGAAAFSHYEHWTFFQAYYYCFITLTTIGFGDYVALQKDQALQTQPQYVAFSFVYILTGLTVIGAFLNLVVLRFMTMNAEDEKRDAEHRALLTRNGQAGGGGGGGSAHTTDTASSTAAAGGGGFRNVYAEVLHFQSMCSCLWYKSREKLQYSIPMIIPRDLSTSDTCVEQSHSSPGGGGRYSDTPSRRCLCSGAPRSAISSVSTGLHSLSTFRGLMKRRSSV
KCNK9 block = human KCNK9 channel inhibition. Q9NPC2. HEK293 KCNK9, FluxOR thallium flux fluorescence; hits give low values. B-score at 10 µM. 310,000 compounds, 1.2% hits;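 active = ratio B-score over 3 SD below the library mean, with starting fluorescence within 5 SD of its mean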;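 note: negative B-score means less thallium flux so channel inhibition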
Target sequence (Q9NPC2 whole entry, looked up): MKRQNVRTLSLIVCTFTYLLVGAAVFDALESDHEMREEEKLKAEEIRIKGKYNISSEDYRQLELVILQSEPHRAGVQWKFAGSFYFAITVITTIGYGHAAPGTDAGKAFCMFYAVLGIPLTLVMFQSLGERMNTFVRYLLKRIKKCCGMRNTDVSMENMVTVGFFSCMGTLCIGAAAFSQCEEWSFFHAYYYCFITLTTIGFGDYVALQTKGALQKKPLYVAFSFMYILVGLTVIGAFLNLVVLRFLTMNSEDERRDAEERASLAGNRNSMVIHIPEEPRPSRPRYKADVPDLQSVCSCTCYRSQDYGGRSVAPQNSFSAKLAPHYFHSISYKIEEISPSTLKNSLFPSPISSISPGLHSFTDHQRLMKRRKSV
KCNK3 inh conf = confirmation of human KCNK3 two-pore domain potassium channel inhibitors. shares compounds with KCNK3 inh. CHO-KCNK3 thallium flux, FluxOR fluorescence; 0% buffer, 100% carvedilol maximal block. ratio percent of control, % at 10 µM. 2,400 compounds, 99% hits. AID 651638;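 active = ratio percent of control, averaged over triplicates, above buffer control mean plus 5 SD, cut at about 64% in these data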;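 note: ratio is the fluorescence rise from min to max over baseline after thallium stimulus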
KCNK3 noninduced = KCNK3 inhibitor counter-screen hit in non-induced cells; 2,400 compounds, 40% hits; non-induced KCNK3 parental cells, FluxOR thallium flux; hits give low values; shares compounds with KCNK3 inh; thallium flux ratio (lower = more inhibition) at 10 µM;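 active = thallium flux ratio, averaged over three wells, more than 5 SD below the buffer control mean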;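 note: host cells are CHO cells without KCNK3 induction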
Large screens that a line does not name were inactive (follow-up assays come after a bar, where shown). The list is not random: actives were taken first. Their share in the collection is about 3.7%.

CC(c1ccon1)N(C)C(=O)c1ccc2nc(Cc3cccc(Cl)c3)oc2c1 (stereo not drawn)	none
COC(=O)COc1ccc(S(=O)(=O)Nc2ccc3c(c2)OCO3)cc1Cl	KCNK3 inh -9.7 | KCNK3 inh conf 98 | KCNK3 noninduced inactive
COCCn1c(/C=C/c2ccccc2)nc2ccccc21	KCNK3 inh -8.8 | KCNK3 inh conf 83.3 | KCNK3 noninduced inactive
COc1ccc(S(=O)(=O)N(C)C[C@H]2Oc3c(cccc3N(C)C)C(=O)N([C@H](C)CO)C[C@@H]2C)cc1	none (no result: KCNQ1 pot, Kir21 inh, hERG protect, KCNQ1 block, KCNK9 block)
COc1cccc(CNC(=O)c2ccccc2NC(=O)C2=C(C)OCCS2)c1OC	none
Cc1ccc(Cl)cc1NS(=O)(=O)N1CCOCC1	none
CCc1nnc(SCC(=O)Nc2ccccc2)n1CC1CCCO1 (stereo not drawn)	KCNK3 inh -8.7 | KCNK3 inh conf 79 | KCNK3 noninduced 0.16
O=C(N/N=C/c1cn(-c2ccccc2)nc1-c1cccnc1)c1ccccc1	KCNK3 inh -9.51 | KCNK3 inh conf 98.0 | KCNK3 noninduced inactive
CCOC(=O)C/C(N)=N/N(C)c1ncc(C(F)(F)F)cc1Cl	none
N#Cc1cc2c(nc1SCC(O)CS(=O)(=O)Cc1ccc(Cl)cc1)CCCC2 (stereo not drawn)	KCNK3 inh -11 | KCNK3 inh conf 109 | KCNK3 noninduced 0.15
CC1CCN(C(=O)c2ccc(-c3ccccc3Cl)o2)CC1	KCNK3 inh -9.2 | KCNK3 inh conf 123 | KCNK3 noninduced 0.14
CCN(CC(=O)Nc1cccc(C#N)c1)CC(=O)Nc1cccc(OC)c1	KCNK3 inh -9.7 | KCNK3 inh conf 90 | KCNK3 noninduced inactive
Cc1cc2oc(=O)cc(CN(C)Cc3ccccc3Cl)c2cc1C	KCNQ1 block 6, KCNK3 inh -10 | KCNK3 inh conf 57.0 | KCNK3 noninduced inactive
Cc1ccc(NC(=O)c2cccs2)cc1NC(=O)c1ccco1	KCNK3 inh -8.8 | KCNK3 inh conf 105 | KCNK3 noninduced inactive
CC(=O)c1c(C)[nH]c(C(=O)NC(C)c2ccccc2)c1C (stereo not drawn)	none
O=S(=O)(c1cnc(Cl)c(Br)c1)N1CCN(c2ncccn2)CC1	none
O=C(c1cccc2ccccc12)C1CCCN(C(=O)c2ccc(N3CCOCC3)cc2)C1 (stereo not drawn)	KCNK3 inh -9.3 | KCNK3 inh conf 99 | KCNK3 noninduced inactive
O=C(NCCCN1CCOCC1)c1cccc(NS(=O)(=O)c2ccc(Br)cc2)c1	none (no result: KCNQ1 pot, Kir21 inh, hERG protect, KCNQ1 block, KCNK9 block)
Clc1ncc(Cn2cccn2)s1	none
CCN(CC)S(=O)(=O)c1ccc(Cl)c(OC)c1	none
CSc1ccccc1OCc1cc(C(=O)N2CCC[C@H]2C(N)=O)no1	none
CCOc1ccccc1OCCCOc1ccc([N+](=O)[O-])cc1Cl	KCNK3 inh -9.8 | KCNK3 inh conf 110 | KCNK3 noninduced inactive
Cc1ccccc1C(=O)NC1CCN(CC(=O)NC2CCCCC2)CC1	none
COC(=O)c1ccc(NC(=O)CCc2nnc3ccc(N4CCC5(CC4)OCCO5)nn23)cc1	none
CN(CC(=O)Nc1ccc(F)cc1Cl)Cc1cccs1	KCNK3 inh -9.5 | KCNK3 inh conf 85 | KCNK3 noninduced inactive
COc1ccc(Cl)cc1NC(=S)Nc1cccc(C)c1	KCNK3 inh -9.4 | KCNK3 inh conf 105 | KCNK3 noninduced inactive
O=C(CSc1nnc(NC(=O)c2ccccc2Cl)s1)Nc1ccc2c(c1)oc1ccccc12	none (no result: KCNK3 inh)
CCN(CC)CC(=O)Nc1ccccc1SCC(=O)Nc1ccsc1C(=O)OC	KCNK3 inh -9.9 | KCNK3 inh conf 98 | KCNK3 noninduced inactive
CCC(C)c1ccc(NC(=O)Nc2cccnc2)cc1 (stereo not drawn)	KCNK3 inh -9.7 | KCNK3 inh conf 119 | KCNK3 noninduced 0.15
Cc1nc(C)c(C(=O)N2CCCC(C(=O)c3ccc4ccccc4c3)C2)s1 (stereo not drawn)	none
Cn1c(N)c(C(=O)COC(=O)c2ccc(-c3ccccc3)cc2)c(=O)n(C)c1=O	none (no result: KCNQ1 pot, Kir21 inh, hERG protect, KCNQ1 block, KCNK9 block)
Fc1ccccc1/C=C1\CCCC2=C1NC(=S)NC2c1ccccc1F (stereo not drawn)	KCNK3 inh -9.04 | KCNK3 inh conf 101.3 | KCNK3 noninduced inactive
O=C(Nc1ccc(Cl)cn1)c1ccc2ccccc2n1	KCNK3 inh -8.74 | KCNK3 inh conf 93.3 | KCNK3 noninduced inactive
CC(=Nc1ccc(Br)cc1)c1sc2ccccc2c1O	KCNK3 inh -11 | KCNK3 inh conf 131 | KCNK3 noninduced inactive
COc1cccc(OC)c1OCC(O)CN1CCN(c2ccccc2F)CC1 (stereo not drawn)	none
CCOC(=O)c1c(NC(=O)c2cccs2)sc(C(=O)N(C)C)c1C	none
COc1cccc(-c2nc(CS(=O)(=O)CC(=O)NC3CCC(C)CC3)c(C)o2)c1 (stereo not drawn)	KCNK3 inh -10 | KCNK3 inh conf inactive | KCNK3 noninduced inactive
O=C(c1ccc(COc2ccc(Cl)cc2)o1)N1CCN(Cc2ccc3c(c2)OCO3)CC1	KCNK3 inh -9.8 | KCNK3 inh conf 146 | KCNK3 noninduced 0.11
CCC(C(=O)NCCC1=CCCCC1)n1nc(C)c2c(C)n(-c3ccccc3)nc2c1=O (stereo not drawn)	KCNK3 inh -8.8 | KCNK3 inh conf 89 | KCNK3 noninduced inactive
C[C@H](NS(=O)(=O)c1ccc(Cl)cc1)C(=O)OCC(=O)Nc1cc(S(=O)(=O)N2CCOCC2)ccc1Cl	none (no result: KCNQ1 pot, Kir21 inh, hERG protect, KCNQ1 block, KCNK9 block)
Cc1ccc(NC(=O)CN2C(=O)NC(C)(c3ccccc3)C2=O)c(C)c1 (stereo not drawn)	KCNK3 inh -10.6 | KCNK3 inh conf 85.3 | KCNK3 noninduced inactive
CSc1nc(N2CCOCC2)c2c3c(sc2n1)CCCC3	none
CCc1nc(Nc2cccc(OC)c2)c2oc3ccccc3c2n1	none
O=C(N/N=C/c1ccc[nH]1)c1cc(-c2ccc(Cl)cc2)nc2ccccc12	KCNK3 inh -9.1 | KCNK3 inh conf 124 | KCNK3 noninduced 0.12
COCCn1c(SCc2cc(=O)n3cc(C)ccc3n2)nc2ccccc2c1=O	none (no result: KCNK3 inh)
CCOc1ccc(C2C(C#N)=C(N)SC(N)=C2C#N)cc1OCC	KCNK3 inh -12 | KCNK3 inh conf 108 | KCNK3 noninduced 0.15
C/C(=N\OCc1nc2ccccc2c(=O)n1/N=C/c1cc([N+](=O)[O-])ccc1O)c1ccccc1	KCNQ1 block 6, KCNK3 inh -9.1 | KCNK3 inh conf 95 | KCNK3 noninduced 0.12
Cc1cc(/C=N/NC(=O)C(=O)N2CCCC2)c(C)n1-c1cccc(Br)c1	none
COc1ccc(NC2CCCN(C(=O)c3ccc(C(C)=O)s3)C2)cc1 (stereo not drawn)	none
